Experimental data: ChEMBL document CHEMBL1926666, “Synthesis of novel 3-cyclohexylpropanoic acid-derived nitrogen heterocyclic compounds and their evaluation for tuberculostatic activity” (Bioorg Med Chem, 2012)
In brackets after ≈: the same amount, converted by molar mass. Activity calls are given as the source filed them. The calls are words filed in the database; no cut-off is given here.

Experiments:
[1] = test system: Mycobacterium tuberculosis; test: Antituberculosis activity against Mycobacterium tuberculosis H37Rv by twofold serial dilution method; format: functional
How it was run: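 Classical two-fold test-tube serial dilution in Youmans' modified Proskauer–Beck liquid medium with 10% bovine serum. Inocula from 14-day cultures. Compounds in ethylene glycol, 10 mg/mL stock, geometric dilutions in medium; 3.1, 6.2, 12.5, 25, 50 and 100 µg/mL evaluated. Incubation at 37 °C. MIC = lowest concentration inhibiting growth relative to a compound-free tube. INH, PZA and RMP served as reference drugs.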

Skin fibroblast = test: Stimulation of type 1 collagen output in human skin fibroblasts after at 10 to 100 ug/ml after 72 hrs by ELISA; format: functional
How it was run: (§1)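 Neonatal human dermal fibroblasts in high-glucose DMEM with 5% calf serum, 3 × 10³ cells/well, 72 h compound exposure. Conditioned media assayed for type I collagen by sandwich ELISA (affinity-purified antibodies, streptavidin/avidin-HRP, ABTS, 405 nm), quantified against a purified human collagen I standard curve. Expressed as % of untreated control. MAP and bFGF (15 ng/mL) served as positive controls.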

Brevibacterium linens = test: Antibacterial activity against Brevibacterium linens ATCC 9174 after 24 hrs by M7-A7 CLSI method; format: functional; conditions: ATCC 9174, 24 h
How it was run: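 Compounds dissolved in 100% DMSO at 5 mg/mL, then 1 mg/mL in 10% DMSO; serial dilutions in broth from 100 µg/mL final. B. linens: nutrient broth 24 h at 30 °C, inoculum 1 McFarland, 24 h with compounds. P. acnes: thioglycolate broth 72 h at 33 °C, inoculum 0.5 McFarland, 72 h anaerobic with compounds. MIC = lowest concentration with no visible growth, confirmed by A655.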

[2] = Growth inhibition of human skin fibroblasts at 100 ug/ml after 72 hrs by MTT assay; parameters: species or system Skin fibroblast; conditions: read-out: GI
How it was run: (§2)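 Neonatal human dermal fibroblasts in high-glucose DMEM with 5% cosmic calf serum, seeded 3 × 10³ cells/well and exposed to compounds for 72 h. MTT then added for 2.5 h; formazan solubilised in isopropanol and read at 550 nm; signal proportional to cell number.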

[3] = Growth inhibition of human skin fibroblasts at 10 ug/ml after 72 hrs by MTT assay; parameters: species or system Skin fibroblast; conditions: read-out: GI; how it was run: as §2
[4] = Stimulation of type 1 collagen output in human skin fibroblasts after at 100 ug/ml after 72 hrs by ELISA relative to control; format: functional, Skin fibroblast; how it was run: as §1

Compound	MIC [1] [µg/mL]	Activity (Skin fibroblast)	MIC (Brevibacterium linens) [µg/mL]	inhibition at 72 h, 100 ug/ml [2] [%]	inhibition at 72 h, 10 ug/ml [3] [%]	Activity [4] [%]
O=C(CCC1CCCCC1)NNC(=S)NC1CCCCC1	50 (≈ 161 µM)	inactive	> 100			
S=c1[nH]nc(CCC2CCCCC2)n1C1CCCCC1	50 (≈ 170 µM)	inactive	> 100			
CSC(=S)NNC(=O)CCC1CCCCC1	50 (≈ 192 µM)	inactive	> 100			
C=CCn1c(CCC2CCCCC2)n[nH]c1=S	50 (≈ 199 µM)	inactive	> 100			
S=c1[nH]nc(CCC2CCCCC2)o1	25 (≈ 118 µM)	inactive	> 100			
O=C(CCC1CCCCC1)NNC(=S)Nc1ccc(Cl)cc1	50 (≈ 147 µM)	inactive	> 100			
CC1(C)CNc2nnc(CCC3CCCCC3)n2C1	50 (≈ 191 µM)	inactive	> 100			
c1ccc2c(c1)ccc1nc(CCC3CCCCC3)[nH]c12	1.5 (≈ 5.39 µM)	inactive	> 100	74	16	
c1ccc2nc3cc4[nH]c(CCC5CCCCC5)nc4cc3nc2c1	3.1 (≈ 9.38 µM)	inactive	> 100	11	0	
CO[C@H]1/C=C/O[C@@]2(C)Oc3c(C)c(O)c4c(O)c(c(/C=N/N5CCN(C)CC5)c(O)c4c3C2=O)NC(=O)/C(C)=C\C=C\[C@H](C)[C@H](O)[C@@H](C)[C@@H](O)[C@@H](C)[C@H](OC(C)=O)[C@@H]1C [RIFAMPIN]	1.2 (≈ 1.46 µM)					
Brc1cnc2[nH]c(CCC3CCCCC3)nc2c1	6.5 (≈ 21.1 µM)	inactive	> 100	100	17	
S=c1[nH]nc(CCC2CCCCC2)[nH]1	50 (≈ 237 µM)	inactive	> 100			
c1cnc2[nH]c(CCC3CCCCC3)nc2c1	25 (≈ 109 µM)	inactive	> 100	41	0	
Cl.Cl.c1cc2nc(CCC3CCCCC3)[nH]c2cn1	25	inactive	> 100	0	0	
CNC(=S)NNC(=O)CCC1CCCCC1	50 (≈ 205 µM)	inactive	> 100			
O=[N+]([O-])c1cc(Cl)cc2[nH]c(CCC3CCCCC3)nc12	12.5 (≈ 40.6 µM)		> 100	18	0	166
CSC(=NNC(=O)CCC1CCCCC1)SC	50 (≈ 182 µM)	inactive	> 100			
S=c1[nH]nc(CCC2CCCCC2)n1-c1ccc(Cl)cc1	50 (≈ 155 µM)	inactive	> 100			
Cn1c(CCC2CCCCC2)n[nH]c1=S	50 (≈ 222 µM)	inactive	> 100			
C=CCNC(=S)NNC(=O)CCC1CCCCC1	50 (≈ 186 µM)	inactive	> 100			
NNC(=O)c1ccncc1 [ISONIAZID]	0.5 (≈ 3.65 µM)					
NC(=O)c1cnccn1 [PYRAZINAMIDE]	25 (≈ 203 µM)					
O=C(CCC1CCCCC1)NN=C1SCCS1	50 (≈ 184 µM)	inactive	> 100			
